Measured values from ChEMBL document CHEMBL4513216, “Probing the Open Global Health Chemical Diversity Library for Multistage-Active Starting Points for Next-Generation Antimalarials” (ACS Infect Dis, 2020).

tested on: not listed separately; assay: (§1) Toxicity liver stage against HepG2, at 10uM; format: cell-based; design: test concentration 10 uM, cell line HepG2-A16-CD81EGFP; conditions: human, HepG2-A16-CD81EGFP cells; read-out: INHIBITION
Procedure, shortened: (§2)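 Uninfected HepG2-A16-CD81EGFP cells, 3 × 10^3 per well, 1536-well, plated on prespotted compound at 10 μM final, parasite-free screening media added to match infected plates; puromycin 10 μM positive, DMSO 0.5% negative; run in parallel with 48 h PbLuc assay at 37 °C, 5% CO2; viability by CellTiter-Glo luminescence, normalized to controls.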

For `CC(=O)c1ccc(OCC(=O)c2cccn2C)cc1`, which cytotoxicity at 10 µM is on record?
The cytotoxicity at 10 µM was 27.6%.

With `COc1ccc(C(=O)Nc2cccc(SC)c2)c(OC)n1` as the compound, how does the cytotoxicity at 10 µM read?
The cytotoxicity at 10 µM was 13.2%.

With `O=C(NCCc1nccs1)c1n[nH]c2c1CCC2` as the compound, how does the cytotoxicity at 10 µM read?
The cytotoxicity at 10 µM was 3.89%.

For `Cn1cccc1C(O)CNC(=O)c1ccc(C(F)(F)F)cc1` (stereo not given), which cytotoxicity at 10 µM is on record?
The cytotoxicity at 10 µM was 2.9%.

For `CC1CCc2nc(O)c(C(=O)NCc3ccccc3F)cc2C1` (stereo not given), which cytotoxicity at 10 µM is on record?
Its cytotoxicity at 10 µM is 4.47%.

Which cytotoxicity at 10 µM does the source give for `Cc1ccccc1-n1ccc2nc(N3CCCC3)ncc2c1=O` here?
The cytotoxicity at 10 µM was -5.1%.

With `CCc1c(C)nn2c(O)cc(C3CCN(C(=O)c4ccccn4)C3)nc12` (stereo not given) as the compound, how does the cytotoxicity at 10 µM read?
Its cytotoxicity at 10 µM is 6.7%.

With `N#Cc1cnn(C(=O)CCCOc2ccccc2Cl)c1N` as the compound, how does the cytotoxicity at 10 µM read?
Its cytotoxicity at 10 µM is -1.34%.

With `Cc1cccc(NC(=O)NC2CCC3(C2)OCCO3)c1Cl` (stereo not given) as the compound, how does the cytotoxicity at 10 µM read?
The cytotoxicity at 10 µM was 10.6%.

Which cytotoxicity at 10 µM does the source give for `CCn1cnnc1CNS(=O)(=O)N1CCCC1c1ccco1` (stereo not given) here?
Its cytotoxicity at 10 µM is -141%.

Which cytotoxicity at 10 µM does the source give for `CC(O)CN1CCN(Cc2coc(-c3cccc(Cl)c3)n2)CC1` (stereo not given) here?
The cytotoxicity at 10 µM was -4.73%.

Which cytotoxicity at 10 µM does the source give for `Cc1cc(C(=O)N2CCNC(=O)C2)c(C)n1Cc1ccccn1` here?
Its cytotoxicity at 10 µM is -2.33%.

With `NC(=O)C(NC1CCN(CC2CCCCC2)CC1)c1ccccc1` (stereo not given) as the compound, how does the cytotoxicity at 10 µM read?
The cytotoxicity at 10 µM was -4.57%.

With `CS(=O)(=O)CCC(=O)Nc1ccsc1` as the compound, how does the cytotoxicity at 10 µM read?
Its cytotoxicity at 10 µM is -3.39%.

For `COc1ccc(F)cc1CN1CCN(Cc2nccn2C)C(C)C1` (stereo not given), which cytotoxicity at 10 µM is on record?
Its cytotoxicity at 10 µM is 2.01%.

With `N#CCCN(Cc1ccco1)C(=O)CCCc1ccccc1` as the compound, how does the cytotoxicity at 10 µM read?
The cytotoxicity at 10 µM was 73.1%.

With `CC1CCCCN1Cc1nc(C2CC2)no1` (stereo not given) as the compound, how does the cytotoxicity at 10 µM read?
Its cytotoxicity at 10 µM is 4.48%.

Which cytotoxicity at 10 µM does the source give for `COCCN(C)C(=O)Nc1ccc(C(=O)NCCC(=O)OC)cc1` here?
Its cytotoxicity at 10 µM is 7.2%.

With `Cc1cnc(CNC(=O)NCCOc2ncccc2Cl)s1` as the compound, how does the cytotoxicity at 10 µM read?
Its cytotoxicity at 10 µM is 8.35%.

With `Cc1cnc(CCNC(=O)NCCOc2ncccc2Cl)s1` as the compound, how does the cytotoxicity at 10 µM read?
The cytotoxicity at 10 µM was 9.18%.

For `Cc1cnc(NC(=O)NCCOc2ncccc2Cl)s1`, which cytotoxicity at 10 µM is on record?
The cytotoxicity at 10 µM was 6.62%.

For `COc1ccc(C)cc1CNC(=O)C1=NN(c2ccccc2)C(=O)CN1`, which cytotoxicity at 10 µM is on record?
Its cytotoxicity at 10 µM is 12.8%.

Which cytotoxicity at 10 µM does the source give for `O=C(c1ccn(-c2cccc(F)c2)n1)N1CCN(CCO)CC1` here?
The cytotoxicity at 10 µM was -4.67%.

For `CCc1noc(CNc2c(F)cccc2-n2cccn2)n1`, which cytotoxicity at 10 µM is on record?
Its cytotoxicity at 10 µM is -5.14%.

Which cytotoxicity at 10 µM does the source give for `O=C1CN(Cc2nnc(-c3ccc(Cl)cc3)o2)CCN1` here?
Its cytotoxicity at 10 µM is -0.238%.

Which cytotoxicity at 10 µM does the source give for `CC(Cn1cccn1)NC(=O)Nc1ccc(N2CCCCC2)nc1` (stereo not given) here?
Its cytotoxicity at 10 µM is -4.39%.

For `Cc1ccc(NC(=O)NC(C)Cn2cccn2)cc1` (stereo not given), which cytotoxicity at 10 µM is on record?
Its cytotoxicity at 10 µM is -0.577%.

For `CSC(C)(C)CNC(=O)Nc1cccc(-c2nccn2C)c1`, which cytotoxicity at 10 µM is on record?
The cytotoxicity at 10 µM was -3.13%.

With `Cc1ccc(C(=O)Nc2ccc(N(C)C)nc2)n1C` as the compound, how does the cytotoxicity at 10 µM read?
The cytotoxicity at 10 µM was -9.38%.

With `CN(C)C(=O)c1cnc(-c2ccc3c(c2)OCO3)s1` as the compound, how does the cytotoxicity at 10 µM read?
The cytotoxicity at 10 µM was 5.29%.

Which cytotoxicity at 10 µM does the source give for `O=c1oc(-c2ccc(F)cc2)nn1CCS(=O)(=O)c1ccccc1` here?
Its cytotoxicity at 10 µM is -0.924%.

Which cytotoxicity at 10 µM does the source give for `COc1ccccc1OCC(=O)NCc1ncc(C)c(OC)c1C` here?
Its cytotoxicity at 10 µM is -6.63%.

With `COc1c(C)cnc(CNC(=O)CCOCc2ccccc2)c1C` as the compound, how does the cytotoxicity at 10 µM read?
Its cytotoxicity at 10 µM is -4.31%.

With `CNC(=O)c1ccc(CNC(=O)c2cc(C(C)C)n(C)n2)cc1` as the compound, how does the cytotoxicity at 10 µM read?
The cytotoxicity at 10 µM was -9.71%.

For `COc1ccc2c(OCC(=O)NCC(F)(F)F)ccnc2c1`, which cytotoxicity at 10 µM is on record?
Its cytotoxicity at 10 µM is -3.88%.

Which cytotoxicity at 10 µM does the source give for `O=C(Nc1ccccc1)c1ccc(NCc2nccs2)nn1` here?
The cytotoxicity at 10 µM was 5.62%.

Which cytotoxicity at 10 µM does the source give for `Cc1nc(-c2cccc(C(=O)N(C)C)c2)cs1` here?
The cytotoxicity at 10 µM was 1.77%.

For `Clc1ccc(CNc2ccc(Cl)cn2)cc1`, which cytotoxicity at 10 µM is on record?
The cytotoxicity at 10 µM was 6.96%.

Which cytotoxicity at 10 µM does the source give for `Cc1ccsc1CNC(=O)CSc1nnc[nH]1` here?
The cytotoxicity at 10 µM was -0.655%.

With `CCn1ccc2cc(NC(=O)CC3CCCO3)ccc21` (stereo not given) as the compound, how does the cytotoxicity at 10 µM read?
The cytotoxicity at 10 µM was 2.5%.

With `CNc1ncc(CN(C)C(=O)[C@@]23CNC[C@@H]2CN(C(=O)C2CC2)C3)cn1` as the compound, how does the cytotoxicity at 10 µM read?
Its cytotoxicity at 10 µM is 4.67%.

For `CC(NS(C)(=O)=O)C(=O)N(C)Cc1csc(-c2ccccc2)n1` (stereo not given), which cytotoxicity at 10 µM is on record?
Its cytotoxicity at 10 µM is 2.5%.

Which cytotoxicity at 10 µM does the source give for `Cc1nc(C)n(CCCNC(=O)C(C)n2ccnc2C(C)C)n1` (stereo not given) here?
The cytotoxicity at 10 µM was -4.97%.

Which cytotoxicity at 10 µM does the source give for `CCc1ccc(CN2CCC(=O)N(CC3CC3)C(C(C)C)C2)nc1` (stereo not given) here?
The cytotoxicity at 10 µM was 2.08%.

Which cytotoxicity at 10 µM does the source give for `CCOC(=O)N1CCN(C(=O)Cn2ccc3ncccc3c2=O)CC1` here?
Its cytotoxicity at 10 µM is -4.99%.

Which cytotoxicity at 10 µM does the source give for `CCc1nnc(N2C[C@@H](CN(C)CCO)[C@@H](CO)C2)s1` here?
Its cytotoxicity at 10 µM is -5.61%.

For `FC(F)(F)C1CN(c2nc(-c3ccccc3)no2)CCO1` (stereo not given), which cytotoxicity at 10 µM is on record?
The cytotoxicity at 10 µM was -1.52%.

For `CC(C)C1CN(Cc2cnc(N(C)C)nc2)CCCN1CC1CC1` (stereo not given), which cytotoxicity at 10 µM is on record?
Its cytotoxicity at 10 µM is -6%.

For `CN(C)c1ccc(-c2cccc(-c3ccn(CCCO)n3)c2)nn1`, which cytotoxicity at 10 µM is on record?
The cytotoxicity at 10 µM was -3.06%.

With `CC(C)N1CCN(CCn2cnc3c(F)cccc3c2=O)CC1` as the compound, how does the cytotoxicity at 10 µM read?
Its cytotoxicity at 10 µM is 1.64%.

For `O=C(CCn1ccc2ncccc2c1=O)N1CCCC1`, which cytotoxicity at 10 µM is on record?
Its cytotoxicity at 10 µM is -1.93%.

For `Cc1ccc(C)c(S(=O)(=O)N2CCN(C)C3(CCC(=O)N(C)CC3)C2)c1` (stereo not given), which cytotoxicity at 10 µM is on record?
The cytotoxicity at 10 µM was 7.01%.

Which cytotoxicity at 10 µM does the source give for `CO[C@H]1C[C@@H](O)C12CCN(C(=O)c1cccc(CCC(C)(C)O)c1)CC2` here?
The cytotoxicity at 10 µM was 2.74%.

For `CC(C)c1noc(-c2ccc(NCC3CCCOC3)nc2)n1` (stereo not given), which cytotoxicity at 10 µM is on record?
Its cytotoxicity at 10 µM is -2.26%.

Which cytotoxicity at 10 µM does the source give for `COc1cc(-c2nc3c([nH]2)CCCNC3=O)ccc1OC(C)C` here?
The cytotoxicity at 10 µM was 13.3%.

For `COc1ccccc1Oc1ncccc1CNC(=O)[C@@H](N)[C@@H](C)O`, which cytotoxicity at 10 µM is on record?
The cytotoxicity at 10 µM was -6.29%.

For `CCCc1cnc(C)nc1N1CCC2(CC1)CNC(=O)O2`, which cytotoxicity at 10 µM is on record?
The cytotoxicity at 10 µM was 44.6%.

Which cytotoxicity at 10 µM does the source give for `O=C(Nc1ccc(F)cc1)C1CNCCN1C(=O)CC1CCCCC1` (stereo not given) here?
The cytotoxicity at 10 µM was 7.01%.

For `COc1ccccc1[C@@H]1CN(Cc2nccn2C)C[C@H]1C(=O)O`, which cytotoxicity at 10 µM is on record?
The cytotoxicity at 10 µM was -4.83%.

Which cytotoxicity at 10 µM does the source give for `CN(Cc1ccco1)c1ccc(-c2nccn2C)nn1` here?
The cytotoxicity at 10 µM was -0.447%.

Which cytotoxicity at 10 µM does the source give for `CC(C)NC(=O)N(C)C(c1cccc(F)c1)c1ccccn1` (stereo not given) here?
Its cytotoxicity at 10 µM is 4.86%.

Which cytotoxicity at 10 µM does the source give for `Cc1nnc(NC(=O)NCc2ccc(F)cc2)s1` here?
The cytotoxicity at 10 µM was -26%.

Which cytotoxicity at 10 µM does the source give for `CN(C)C(=O)c1cccc(CN2CCN(CCO)CC2)c1` here?
Its cytotoxicity at 10 µM is -28.6%.

With `O=C(Nc1cccnc1)C1=NN(c2ccccc2)C(=O)CN1` as the compound, how does the cytotoxicity at 10 µM read?
Its cytotoxicity at 10 µM is -7.12%.

Which cytotoxicity at 10 µM does the source give for `O=C(NCCc1ccccc1F)NCC(O)c1cccc(F)c1` (stereo not given) here?
The cytotoxicity at 10 µM was -6.23%.

With `Cc1cc(N2CCC(C(=O)N(C)C)CC2)nc(-c2ccncc2)n1` as the compound, how does the cytotoxicity at 10 µM read?
Its cytotoxicity at 10 µM is -17.1%.

For `CN(C)S(=O)(=O)N1C[C@H]2CCC[C@@]2(COCc2cccnc2)C1`, which cytotoxicity at 10 µM is on record?
Its cytotoxicity at 10 µM is 9.19%.

With `CN1C[C@H]2CC[C@@H](C1)N(Cc1ccccc1OCCN1CCOCC1)C2` as the compound, how does the cytotoxicity at 10 µM read?
Its cytotoxicity at 10 µM is -3%.

With `Cc1ccc(SCCCNC(=O)c2cn(C3CCC(N)CC3)nn2)cc1` (stereo not given) as the compound, how does the cytotoxicity at 10 µM read?
Its cytotoxicity at 10 µM is -8.33%.

tested on: HepG2; assay: as §1; format: cell-based; design: test concentration 10 uM, cell line HepG2-A16-CD81EGFP; conditions: human, hepg2, 10 µM; 10 µM; procedure, shortened: as §2

With `CCc1c(C)nn2c(O)cc(C3CCN(C(=O)c4ccccn4)C3)nc12` (stereo not given) as the compound, how does the INHIBITION read?
Its INHIBITION is 4.85%.
